Data published in ChEMBL document CHEMBL1124852, “Synthesis of 3-arylecgonine analogues as inhibitors of cocaine binding and dopamine uptake” (J Med Chem, 1990).

Key:
Bos taurus = species on record: Bos taurus; assay: Competitive inhibition against [3H]dopamine uptake in bovine striatal tissue; assay type: functional, Striatum
Summary of the method: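 Striatal P2 synaptosomes prepared in ice-cold 0.3 M sucrose with […], pH 7.4 (3000g for 10 min, then supernatant at 17000g for 20 min). [3H]dopamine (30 Ci/mmol) uptake read by filtration at 37 °C; nonspecific uptake measured at 4 °C. Run in triplicate; mean of three experiments; IC50 from log-logit transformation.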

[1] = biological target: Sodium-dependent dopamine transporter (Bos taurus, UniProt P27922); assay: Competitive inhibition against [3H]cocaine binding to cocaine receptor in bovine striatal tissue; assay type: tissue-based, Striatum
Summary of the method: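 Bovine striatum (caudate, putamen, globus pallidus, nucleus accumbens) homogenised in ice-cold 10 mM Na2HPO4 with 0.32 M sucrose, pH 7.4. Pelleted twice at 17000g for 20 min and resuspended to about 3.0 mg/mL protein (Lowry). [3H]cocaine (29.7 Ci/mmol) binding measured by filtration. Triplicates; mean of three experiments; IC50 by log-logit transformation.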

Sequence of Sodium-dependent dopamine transporter (P27922 whole entry): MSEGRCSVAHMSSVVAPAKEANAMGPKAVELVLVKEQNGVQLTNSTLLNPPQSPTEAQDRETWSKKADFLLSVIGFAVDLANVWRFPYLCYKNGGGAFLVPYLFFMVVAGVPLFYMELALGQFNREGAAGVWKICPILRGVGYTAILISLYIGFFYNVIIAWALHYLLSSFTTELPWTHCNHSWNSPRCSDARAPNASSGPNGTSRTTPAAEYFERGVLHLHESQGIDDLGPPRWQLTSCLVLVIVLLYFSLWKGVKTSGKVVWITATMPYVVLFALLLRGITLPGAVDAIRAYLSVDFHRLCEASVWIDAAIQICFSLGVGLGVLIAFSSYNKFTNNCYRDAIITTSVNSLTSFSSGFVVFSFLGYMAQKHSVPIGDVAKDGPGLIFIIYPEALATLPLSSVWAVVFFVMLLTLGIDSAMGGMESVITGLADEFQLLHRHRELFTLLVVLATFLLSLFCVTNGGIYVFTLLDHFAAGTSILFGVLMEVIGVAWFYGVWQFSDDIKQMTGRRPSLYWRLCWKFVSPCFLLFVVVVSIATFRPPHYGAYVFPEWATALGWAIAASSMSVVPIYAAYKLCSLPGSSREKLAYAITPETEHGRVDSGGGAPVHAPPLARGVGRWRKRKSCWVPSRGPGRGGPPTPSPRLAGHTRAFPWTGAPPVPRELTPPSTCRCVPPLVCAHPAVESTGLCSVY

| SMILES | IC50 (Bos taurus; Bos taurus, Striatum) | IC50 [1] | IC50 (Bos taurus) |
| --- | --- | --- | --- |
| COC(=O)C1C(c2ccc([N+](=O)[O-])cc2[N+](=O)[O-])CC2CCC1N2C (racemic) | 30000 nM | 11000 nM |  |
| COC(=O)C1C(c2ccc(N)cc2)CC2CCC1N2C (stereo not drawn) | 557 nM | 192 nM |  |
| COC(=O)[C@@H]1C2CC[C@H](C[C@@H]1c1ccccc1)N2C (mixture of isomers; form 2) |  | 1200 nM | 2100 nM |
| COC(=O)[C@@H]1C2CC[C@H](C[C@@H]1c1ccccc1)N2C (mixture of isomers; form 1) |  | 22 nM | 133 nM |
